Assay outcomes from PubChem.
The list is not random: actives were taken first. Their share in the collection is about 3.5%.
MrgX1 allo act: allosterically activates human MrgX1 receptor signaling | Q96LB2 | MrgX1-HEK293, Fluo-4 calcium flux, FDSS; stronger effect = higher value | B-score at 10 µM | 310,000 compounds, 0.63% hits | AID 588675;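 active = plate-corrected calcium response at least 3 library SD above typical, normal starting fluorescence, not activating the receptor alone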;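 also: compound read alongside a low EC10 to EC30 dose of BAM8-22 agonist; peak minus trough fluorescence over baseline measured at the second addition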
Target sequence (Q96LB2 whole entry, looked up): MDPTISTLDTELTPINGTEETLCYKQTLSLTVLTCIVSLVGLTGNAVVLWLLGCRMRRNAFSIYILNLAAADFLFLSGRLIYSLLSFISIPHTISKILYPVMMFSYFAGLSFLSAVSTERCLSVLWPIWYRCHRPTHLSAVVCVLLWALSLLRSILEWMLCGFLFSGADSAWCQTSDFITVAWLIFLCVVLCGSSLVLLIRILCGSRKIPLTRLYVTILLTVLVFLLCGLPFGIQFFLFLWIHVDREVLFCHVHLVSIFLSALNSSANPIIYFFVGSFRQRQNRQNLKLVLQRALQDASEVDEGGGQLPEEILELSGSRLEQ
RGS4 block: human RGS4 inhibition | HEK293 M3R/RGS4 inducible, Fluo-4 calcium flux; stronger effect = higher value; triggered by carbachol at its EC20 | AID 463165 | 310,000 compounds, 0.45% hits | P49798 | B-score at 10 µM;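 active = B-score, a plate-corrected calcium signal, over three deviations above library mean, with baseline fluorescence within five deviations of library mean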;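 also: RGS4 expression induced by doxycycline in cells with stable M3 receptor; B-score is computed from the integrated fluorescence ratio over baseline after carbachol; higher B-score means a larger calcium signal and so more RGS4 inhibition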
Target sequence (P49798 whole entry, looked up): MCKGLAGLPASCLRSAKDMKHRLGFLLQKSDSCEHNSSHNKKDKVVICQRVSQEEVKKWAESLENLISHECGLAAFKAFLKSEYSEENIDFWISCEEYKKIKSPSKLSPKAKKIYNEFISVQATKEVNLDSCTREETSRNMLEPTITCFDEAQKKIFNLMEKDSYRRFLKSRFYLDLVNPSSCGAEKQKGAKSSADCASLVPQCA
RGS4 act: potentiators or activators of RGS4; HEK293 M3R/inducible RGS4, carbachol calcium flux Fluo4; stronger effect = lower value; AID 463111; 310,000 compounds, 0.92% hits; B-score at 10 µM;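 active = B-score of the integrated calcium signal more than 4 SD below the library mean, with starting fluorescence not abnormally high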;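 also: negative B-score means reduced calcium response which marks RGS4 activation or potentiation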
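System – HEK293 FlpIn-TREx cells, stable M3R, doxycycline-inducible RGS4 · Reagent – ECmax carbachol challenge · Times – compound preincubation 20 min at room temperature before agonist · Technique – Fluo4 fluorescence kinetic imaging of calcium · Measure – B score of integrated Fluo4 ratio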
MrgX1 ag: activates human MrgX1 receptor signaling; AID 588627; MrgX1-HEK293 cells, Fluo-4 calcium fluorescence, agonist mode; stronger effect = higher value; B-score at 10 µM; 310,000 compounds, 0.44% hits;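 active = calcium response B-score plate-corrected fluorescence ratio at least 3 library SD, with starting fluorescence B-score inside 5 SD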
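Material: MrgX1-expressing HEK293 cells; input: 15,000 cells per well; doses: test compound given as first of three sequential additions; schedule: overnight plating before 1 h dye loading; technique: Fluo-4 NW calcium-flux fluorescence, kinetic read; evaluation: baseline-normalised fluorescence change ratio, B-scored; control set: plate-wise positive and negative controls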
MrgX1 antag: blocks BAM8-22 activation of human MrgX1 receptor. Q96LB2. 310,000 compounds, 1.3% hits. B-score at 10 µM. AID 588676. MRGX1-HEK293 calcium flux, Fluo-4, BAM8-22 antagonism; stronger effect = lower value;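 active = calcium-response B-score plate-corrected more than 3 library SD below zero, starting fluorescence within 5 deviations, no agonist response on first addition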;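 also: peak minus trough fluorescence over baseline after final BAM8-22 challenge near maximal dose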
Numbers stand for hits.

O=c1[nH]c(=O)n(Cc2ccccc2Cl)c(O)c1/C=C1/C=CC=N1 was read as MrgX1 allo act inactive, RGS4 block inactive, RGS4 act inactive, MrgX1 ag inactive and MrgX1 antag inactive.
`CN1CCN(Cc2cc(C(C)(C)C)c(O)c(C(C)(C)C)c2)CC1` gave MrgX1 allo act inactive, RGS4 block inactive, RGS4 act inactive, MrgX1 ag inactive and MrgX1 antag -5.2.
`CCCCn1c(=O)c(C(=O)NCc2ccccc2)c(O)c2ccccc21` gave MrgX1 allo act inactive, RGS4 block inactive, RGS4 act inactive, MrgX1 ag inactive and MrgX1 antag inactive.
C[N+]12CCC(CC1)C(C(O)(c1ccccc1)c1cccs1)C2 (stereo unspecified) was read as MrgX1 allo act inactive, RGS4 block inactive, RGS4 act -7.7, MrgX1 ag inactive and MrgX1 antag inactive.
CC1CN=C(Nc2ccccc2)S1 (stereo unspecified) was read as MrgX1 allo act inactive, RGS4 block inactive, RGS4 act inactive, MrgX1 ag inactive and MrgX1 antag inactive.
For Cc1cccc(NP(=O)(Oc2ccccc2F)Oc2ccccc2F)c1 the results were MrgX1 allo act inactive, RGS4 block inactive, RGS4 act -7.8, MrgX1 ag inactive and MrgX1 antag inactive.
For COc1cccc(-c2nn(CCC#N)cc2C(=O)Nc2ccccc2Cl)c1 the results were MrgX1 allo act inactive, RGS4 block inactive, RGS4 act inactive, MrgX1 ag inactive and MrgX1 antag inactive.
For COc1ccc(C(=O)NC(=S)N2C[C@H]3C[C@H](C2)c2cccc(=O)n2C3)cc1 the results were MrgX1 allo act inactive, RGS4 block inactive, RGS4 act inactive, MrgX1 ag inactive and MrgX1 antag inactive.
O=[N+]([O-])c1ccc(N2CCCC2)c2ccncc12 was read as MrgX1 allo act inactive, RGS4 block inactive, RGS4 act inactive, MrgX1 ag inactive and MrgX1 antag -5.1.
Screening CN/C=C(/Cl)P(=O)(OC(C)C)OC(C)C returned MrgX1 allo act inactive, RGS4 block inactive, RGS4 act inactive, MrgX1 ag inactive and MrgX1 antag inactive.
O=C(O)c1cc[c]([Hg][Cl])cc1 was read as MrgX1 allo act 13, MrgX1 ag inactive and MrgX1 antag inactive.
Cc1c(OC(=O)N(C)C)ccc2c1O/C(=C\c1ccco1)C2=O was read as MrgX1 allo act inactive, RGS4 block inactive, RGS4 act inactive, MrgX1 ag inactive and MrgX1 antag inactive.
`O=C1/C(=C\c2ccccc2)C2OCC=C3CN4CCC56c7ccccc7N1C5C2C3CC46` (stereo unspecified) gave MrgX1 allo act inactive, RGS4 block inactive, RGS4 act inactive, MrgX1 ag inactive and MrgX1 antag -6.6.
`CC1CN=C(Nc2ccc(F)c(Cl)c2)S1` (stereo unspecified) gave MrgX1 allo act inactive, RGS4 block inactive, RGS4 act inactive, MrgX1 ag inactive and MrgX1 antag inactive.
COc1ccc(CC(C)NCCC(c2ccccc2)c2ccccc2)cc1 (stereo unspecified) was read as MrgX1 allo act inactive, RGS4 block inactive, RGS4 act -7.4, MrgX1 ag inactive and MrgX1 antag inactive.
Cc1ccccc1N1C(=O)NC(=O)/C(=C\c2ccc3c(c2)CCCN3Cc2ccccc2)C1=O was read as MrgX1 allo act inactive, RGS4 block inactive, RGS4 act inactive, MrgX1 ag 32 and MrgX1 antag inactive.
Screening Clc1ccc(N2CC2c2ccncc2)cc1 (stereo unspecified) returned MrgX1 allo act inactive, RGS4 block inactive, RGS4 act inactive, MrgX1 ag inactive and MrgX1 antag inactive.
For C[C@@H]1CC2(CCCC[N+]2(C)C)C[C@H]1C the results were MrgX1 allo act inactive, RGS4 block inactive, RGS4 act inactive, MrgX1 ag inactive and MrgX1 antag inactive.
C[N+](C)(N)CCOC(=O)C(O)(c1ccccc1)C1CCCCC1 (stereo unspecified) was read as MrgX1 allo act inactive, RGS4 block inactive, RGS4 act -8.22, MrgX1 ag inactive and MrgX1 antag inactive.
`COc1ccc(C(=O)C2CCCN(CCO)C2)c(C)c1` (stereo unspecified) gave MrgX1 allo act inactive, RGS4 block inactive, RGS4 act inactive, MrgX1 ag inactive and MrgX1 antag inactive.
For COc1ccccc1N1CCN(C2CCCN(C(=O)COc3ccccc3Cl)C2)CC1 (stereo unspecified) the results were RGS4 block inactive and RGS4 act inactive.
CC[n+]1c(/C=C/N(C)c2ccccc2)sc2ccc(Cl)cc21 was read as MrgX1 allo act inactive, RGS4 block inactive, RGS4 act -9.53, MrgX1 ag inactive and MrgX1 antag inactive.
O=[N+]([O-])c1ccccc1-c1cc(-c2ccccc2)cc(-c2ccccc2)[n+]1Cc1ccccc1Cl was read as MrgX1 allo act inactive, RGS4 block inactive, RGS4 act -10.2, MrgX1 ag inactive and MrgX1 antag -7.01.
Screening CC(=O)N1N=C(c2cccnc2)OC1c1ccccc1Cl (stereo unspecified) returned MrgX1 allo act inactive, RGS4 block inactive, RGS4 act inactive, MrgX1 ag inactive and MrgX1 antag inactive.
Screening CN1Cc2c(c(C#N)c(N)n(C)c2=S)CC1(C)C returned MrgX1 allo act inactive, RGS4 block inactive, RGS4 act -9.35, MrgX1 ag inactive and MrgX1 antag inactive.
`O=Cc1c(C(=O)O)n(Cc2ccc(Cl)cc2)c2ccccc12` gave MrgX1 allo act inactive, RGS4 block inactive, RGS4 act inactive, MrgX1 ag inactive and MrgX1 antag inactive.
For C[N+](C)(C)Cc1ccccc1 the results were MrgX1 allo act inactive, RGS4 block inactive, RGS4 act -8.6, MrgX1 ag inactive and MrgX1 antag inactive.
Screening Cn1cc(C(=O)N2CCOCC2)c2ccccc21 returned MrgX1 allo act inactive, RGS4 block inactive, RGS4 act inactive, MrgX1 ag inactive and MrgX1 antag inactive.
Screening CCN(CC)c1ccc(/C=C2\C(=O)NC(=S)N(c3ccc(OC)cc3OC)C2=O)o1 returned MrgX1 allo act inactive, RGS4 block inactive, RGS4 act -7.24, MrgX1 ag inactive and MrgX1 antag inactive.
Screening O=C1NC(=O)N(Cc2ccccc2)C(=O)/C1=C/c1cnn(-c2ccccc2)c1 returned MrgX1 allo act inactive, RGS4 block inactive, RGS4 act inactive, MrgX1 ag inactive and MrgX1 antag -5.49.
COc1ccc(-[n+]2c(-c3ccccc3)cc(-c3ccccc3)cc2-c2ccccc2)cc1 was read as MrgX1 allo act inactive, RGS4 block inactive, RGS4 act inactive, MrgX1 ag inactive and MrgX1 antag -4.9.
`CCOc1cccc(CNC2CN3CCC2CC3)c1` (stereo unspecified) gave MrgX1 allo act inactive, RGS4 block inactive, RGS4 act inactive, MrgX1 ag inactive and MrgX1 antag inactive.
